Test results: ChEMBL document CHEMBL4184102, “Small molecule SUMOylation activators are novel neuroprotective agents” (Bioorg Med Chem Lett, 2018)

Key:
[1] = Cytoprotective activity in BGMK cells assessed as reduction in thapsigargin-induced ER stress-mediated cell death by measuring cell viability at 10 uM preincubated for 2 hrs followed by thapsigargin addition measured after 24 hrs by CCK8 assay relative to control; type: cell-based; conditions: Chlorocebus aethiops, read-out: Activity
Method in brief: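 BGMK cells subcultured at 1.2×10^4 cells/ml, pretreated with compound 2 h, then thapsigargin 0.15 μM (150 nM) added for 24 h. Cells then washed, fed fresh complete DMEM plus CCK-8 reagent, incubated 2 h, absorbance read as viability. Salubrinal included as positive control; data as mean ± SEM.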

[2] = target: SUMO-activating enzyme (Homo sapiens) (UniProt Q9UBE0+Q9UBT2); assay: Induction of SUMO-E1/E2 (unknown origin) mediated sumoylation of His-RanGap-1 after 30 mins by HTRF assay relative to control; type: protein-complex assay; parameters: concentration or dose not given beside the values
[3] = (§1) Cytoprotective activity in rat CSM14.1 cells assessed as reduction in thapsigargin-induced ER stress-mediated cell death preincubated for 2 hrs followed by thapsigargin addition measured after 20 hrs by ATPlite assay; type: functional, cell-based
Method in brief: (§2)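 Rat striatal neuroprogenitor CSM14.1 cells were trypsinized, plated in 96-well plates and held overnight at 32 °C. Cells were pretreated with compound for 2 h, then given thapsigargin in DMEM (15 μM final) for another 20 h. Viability was read as cellular ATP content. Thapsigargin without compound served as the 100% death reference and DMSO without thapsigargin as the 100% viability reference. Dose-response data are given as mean ± SEM.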

Rattus norvegicus = species on record: Rattus norvegicus; assay: as §1; type: functional, cell-based; method in brief: as §2

| Compound | viability at 10 µM [1] [%] | Activity [2] [%] | EC50 [3] [µM] | Activity (Rattus norvegicus) |
| --- | --- | --- | --- | --- |
| Cc1cc(C)c2nc(NNC(=O)c3cc(=O)c4ccccc4o3)sc2c1 | 60.3 | 33 | – | – |
| O=S(=O)(Nc1cccc2cccnc12)c1ccc(S(=O)(=O)N2CCCC2)cc1 | 62.4 | 43 | 1.2 to 9.8 | Dose-dependent effect |
| O=C(/C=C/c1ccccc1)NC(NC(=S)Nc1cccc2cccnc12)C(Cl)(Cl)Cl (centres undefined) [SALUBRINAL] | 47.2 | – | – | – |
| O=C(Nc1nc(-c2ccccn2)cs1)C1COc2ccccc2O1 (centres undefined) | 81.4 | 53 | 1.2 to 9.8 | Dose-dependent effect |
| O=S(=O)(Nc1cccc2cccnc12)c1ccccc1 | 35.2 | 25 | – | – |
| O=C(Nc1nc(-c2ccccn2)cs1)c1ccc(Cl)s1 | 45.3 | 25 | – | – |
| O=C(Nc1nc(-c2ccccn2)cs1)c1ccc2c(c1)OCCO2 | 54.9 | 20 | – | – |
| Cc1ccc2sc(NNC(=O)c3cc(=O)c4ccccc4o3)nc2c1C | 54.9 | 38 | 1.2 to 9.8 | Dose-dependent effect |
| Cc1ccc(S(=O)(=O)Nc2cccc3cccnc23)cc1 | 52 | 29 | – | – |
| COc1cccc2sc(NNC(=O)C3COc4ccccc4O3)nc12 (centres undefined) | 38.4 | 17 | – | – |
| O=C(Nc1nc(-c2ccccn2)cs1)c1ccc(Br)s1 | 83.3 | 37 | – | – |
| CC(=O)Nc1ccc(S(=O)(=O)Nc2cccc3cccnc23)cc1 | 53.7 | 28 | – | – |
